CHRM5 agonist = CHRM5 agonism in calcium assay; P08912; CHO-K1 hM5 cells, Fluo-8 calcium fluorescence; 0% DMSO wells, 100% maximal acetylcholine response; activation, % at 3 µM; hit rate 0.19% among 360,000; AID 624037;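 active = activation above the run's mean over test compounds plus 3 SD, cut at about 23% in these data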;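 note: signal is peak over basal fluorescence ratio across the kinetic read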
Target sequence (P08912 whole entry, looked up): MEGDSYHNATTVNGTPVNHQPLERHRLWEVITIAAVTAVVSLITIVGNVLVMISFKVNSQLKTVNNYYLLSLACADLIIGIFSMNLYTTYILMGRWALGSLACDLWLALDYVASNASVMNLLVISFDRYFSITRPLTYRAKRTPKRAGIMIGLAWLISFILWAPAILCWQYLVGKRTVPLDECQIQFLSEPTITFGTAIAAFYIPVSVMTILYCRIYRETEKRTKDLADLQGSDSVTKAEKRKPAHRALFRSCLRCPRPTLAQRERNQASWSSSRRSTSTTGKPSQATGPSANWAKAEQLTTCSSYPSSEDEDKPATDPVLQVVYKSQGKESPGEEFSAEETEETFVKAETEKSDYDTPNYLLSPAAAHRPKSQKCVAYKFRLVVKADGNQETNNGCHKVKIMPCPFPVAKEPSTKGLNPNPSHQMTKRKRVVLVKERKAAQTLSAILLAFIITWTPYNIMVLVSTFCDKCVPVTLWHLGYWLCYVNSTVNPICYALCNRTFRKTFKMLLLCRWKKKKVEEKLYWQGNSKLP
CHRM5 PAM = potentiates acetylcholine response at human M5 receptor | P08912 | CHO-K1 hM5, Fluo-8 calcium, ACh EC20 PAM; 0% = ACh EC20, 100% = ACh EC100 | activation, % at 3 µM | hit rate 0.3% among 360,000;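 active = activation above the run cutoff, the mean activation of all test compounds plus 3 SD, cut at about 18% in these data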
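Assay system: CHO-K1 hM5 cells / Incubation: Fluo-8 loading 80 min at 37 °C plus 30 min room temperature / Technique: Fluo-8 calcium dye fluorescence, kinetic read / Repeats: single replicate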
M5 antag = blocks acetylcholine activation of human M5 receptor; P08912; hit rate 0.59% among 360,000; inhibition, % at 3 µM; CHO-hM5 cells, Fluo-8 calcium fluorescence, ACh EC80;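 active = inhibition above a per-plate cutoff, the mean of that plate's test compounds plus 3 SD, cut at about 27% in these data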;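 note: 0% = acetylcholine EC80 with DMSO and 100% = DMSO without agonist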
M4 PAM = CHRM4 positive allosteric modulation. P08173. CHO-K1 hM4/Gqi5, Fluo-8 calcium fluorescence, ACh EC20; 0% = ACh EC20, 100% = maximal ACh. activation, % at 3 µM. hit rate 0.4% among 360,000. AID 624126;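 active = activation above its plate's cutoff, the mean activation of sample wells plus 3 SD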
CHRM4 antagonist = blocks acetylcholine activation of human M4 receptor | inhibition, % at 3 µM | hit rate 0.73% among 360,000 | CHO-hM4 cells, ACh EC80, Fluo-8 calcium fluorescence;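 active = inhibition above its plate's cutoff, the mean inhibition of sample wells plus 3 SD, cut at about 27% in these data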;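 note: 0% = acetylcholine EC80 with DMSO and 100% = DMSO without agonist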
CHRM4 agonist = agonists of human muscarinic M4 receptor (CHRM4) | AID 624127 | P08173 | hit rate 0.14% among 360,000 | activation, % at 3 µM | CHO-K1 hM4/Gqi5, Fluo-8 calcium fluorescence; vehicle 0%, full acetylcholine response 100%;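 active = activation above the run mean over all test wells plus 3 SD, cut at about 32% in these data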;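 note: peak over basal fluorescence ratio per well then scaled between controls; 0% = DMSO wells and 100% = acetylcholine at EC100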
* = called active by the depositor. Sampled rows, rich in hits. Any-hit rate of the full collection: about 1.9%.

SMILES	CHRM5 agonist	CHRM5 PAM	M5 antag	M4 PAM	CHRM4 antagonist	CHRM4 agonist
CNc1cc(-c2cc(OC)ccc2OC)ncn1	-0.3	0.2	0.8	-11.9	72.9*	-0.7
N#CCCn1cc(/C=N/O)c(-c2ccccc2)n1	2.0	9.5	-8.0	19.2	2.0	0.7
COc1ccc2c(Cl)cc(NC(=O)Nc3c(C)cccc3C)nc2c1	0.3	-2.2	6.5	-1.6	8.4	0.0
Nc1nc2ccc(Cl)cc2cc1C(=O)NCCc1c[nH]c2ccccc12	8.5	-23.6	26.1	-13.9	28.3*	20.1
C#CCOc1ccc(C2C3=C(COC3=O)Nc3cc4c(cc32)OCO4)cc1OC (stereo not given)	-5.2	6.6	5.2	22.0*	-10.8	2.4
COc1ccc(-c2noc(CN3CCCCC3c3nccn3C)n2)cc1 (stereo not given)	-16.1	-13.4	11.5	-18.1	10.3	0.3
CN(C)CCN1CCN(C2CN(Cc3cn(Cc4ccc(F)cc4)nn3)S(=O)(=O)C2)CC1 (stereo not given)	-2.3	0.5	-1.4	3.6	-7.1	0.3
C/C=C(\C)C(=O)NCCN1C2=NC[C@@H](C)N2C[C@H]1Cc1ccc(O)cc1	-2.2	12.9	-3.9	29.5*	0.3	-0.4
Cc1[nH]c(=O)c(C#N)c(C)c1CCC(=O)Nc1cc(S(C)(=O)=O)ccc1Cl	-1.9	0.1	2.9	20.3*	-33.0	-0.1
O=C(CCCC(=O)N1CCCC1)N1CCCC1	-3.9	2.8	-6.4	5.8	-11.7	0.2
Cc1cc(/C=C2\SC(=S)N(Cc3ccco3)C2=O)c(C)n1-c1cccnc1	9.6	1.5	-1.7	-1.9	5.6	3.6
Cc1ccc(NC(=S)NCc2ccc(S(N)(=O)=O)cc2)c(C)c1	1.6	0.7	-1.6	7.0	27.7*	1.1
COc1ccc(CCNC(=O)CCCCC(=O)NCCc2ccc(OC)cc2)cc1	-3.0	-2.2	15.6	-0.9	0.1	-0.2
O=C(COC(=O)C1CC2C=CC1C2)Nc1cccc(S(=O)(=O)N2CCCCCC2)c1 (stereo not given)	3.8	-19.7	31.2*	-12.9	22.5	17.1
O=C(Nc1nc(-c2ccccc2)cs1)c1ccc(N2CCOCC2)c([N+](=O)[O-])c1	11.2	-17.6	30.1*	-34.6	43.6*	22.2
O=C(CCN1CCCCC1)c1ccccc1	-0.2	-0.8	-0.5	6.4	-1.1	-0.5
c1ccc(Cn2nnc3c(N4CCCC4)ncnc32)cc1	4.5	6.1	5.0	21.5*	-5.7	3.5
CCOc1ccc(NS(=O)(=O)c2ccc(NC(=S)NC(C)=O)cc2)cc1	25.3*	-6.5	3.3	-6.2	6.6	25.6
CC(C)CCNC(=O)NC(=O)COc1ncnc2sccc12	6.8	12.6	-16.3	15.0	-1.5	0.1
CC(C)(C)OC(=O)N1CCN(C(c2ccnc3ccccc23)c2nnnn2-c2ccc3c(c2)OCCO3)CC1 (stereo not given)	2.2	-5.0	0.2	3.0	-0.3	6.8
COc1ccc(CNC(=O)C(c2ccc(C)cc2)N(Cc2cccs2)C(=O)c2ccc3c(c2)OCCO3)cc1 (stereo not given)	3.8	-22.6	23.9	-11.7	31.7*	24.2
Fc1cccc(Cc2noc(CN3CCCN(C4Cc5ccccc5C4)CC3)n2)c1	-11.8	-20.1	2.4	-21.7	54.1*	1.8
CC(=O)C1=CCC(c2cccc3ccccc23)N(S(=O)(=O)c2ccc(C)cc2)C1 (stereo not given)	1.0	-0.7	6.3	0.3	-8.3	0.5
Cc1ccc2[nH]c(-c3ccccc3)c(CN3CCCC3)c(=O)c2c1	-3.5	20.3*	-13.7	13.2	-10.8	-0.4
CC(=O)OC[C@]12CC[C@H]3[C@@](C)(CC[C@H]4C(C)(C)CCC[C@]34C)[C@@H]1CC(C1=CC(=O)OC1O)O2 (stereo not given in full)	1.3	-2.2	12.6	-12.8	87.8*	2.2
SMILES	CHRM5 agonist	CHRM5 PAM	M5 antag	M4 PAM	CHRM4 antagonist	CHRM4 agonist
CC(C)Cc1nnc(NS(=O)(=O)c2ccc(Cl)cc2)s1	-1.1	-1.5	-0.9	15.8*	-19.4	0.7
COc1ccc(-c2nnc(N3CCOCC3)c3ccccc23)cc1	-1.5	-1.5	5.0	-3.3	4.0	-0.3
COc1ccccc1Cc1noc(COc2cccc(C)c2C)n1	1.4	5.7	-6.2	34.1*	4.8	-2.2
Oc1cnn(-c2ccccc2)c1	-2.9	3.4	13.1	30.9*	11.7	1.5
CCN(CC)c1ccc(/C=N/Nc2nn[nH]n2)cc1	2.3	19.5*	-11.4	0.3	-4.5	0.4
Nc1sccc1C(=O)N1CCN(c2ccccc2)CC1	3.1	-1.3	7.8	-0.6	5.8	4.2
COc1cc(NC(=O)c2c(F)c(F)c(F)c(F)c2F)c(OC)cc1Cl	-7.8	-9.1	1.6	-20.1	35.8*	-3.1
CNC(=S)Nn1cnc2ccccc21	2.8	21.8*	-15.2	7.6	-0.5	0.4
O=C(NCc1ccccc1Cl)C1CCCN(c2ncnc3c2nc2n3CCCCC2)C1 (stereo not given)	-4.7	-2.6	8.2	-0.3	2.0	2.0
CC(C)CNc1ncnc2c1ncn2[C@H]1CN(CCc2ccccc2)C[C@@H](CO)O1	-1.3	-2.4	13.2	7.7	3.0	0.5
CC(C)N1CCCC(C)(C(=O)Nc2cccc(Oc3ccccc3)c2)C1 (stereo not given)	-2.1	-0.9	-0.7	-6.9	4.0	1.8
OC(c1cccc(Cl)c1)c1nc(/C=C/c2ccc(C(F)(F)F)cc2)cs1 (stereo not given)	0.1	-3.8	2.9	5.0	-4.2	0.6
O=C(CN1CCOCC1)N1c2ccccc2Sc2ccc(Cl)cc21	-3.2	-9.2	7.5	-8.4	15.2	-0.2
CCOCCCNC(=O)C(c1ccc(C)cc1)N(Cc1ccc2c(c1)OCO2)C(=O)CNC(C)=O (stereo not given)	2.1	4.0	2.0	23.6*	-1.8	2.2
CCNC(=O)C1(C)CCCN(C(=O)c2cc(-c3cccs3)oc2C)C1 (stereo not given)	0.9	5.2	-2.8	4.2	-3.1	0.2
COc1cccc(CNC(=O)CN(C)S(=O)(=O)c2cnc[nH]2)c1	0.4	19.7*	-10.8	4.3	-14.0	0.9
CC(=O)OCC(=O)[C@@]1(O)CC[C@H]2[C@@H]3CCC4=CC(=O)C=C[C@]4(C)[C@H]3[C@@H](O)C[C@@]21C	1.6	1.7	-4.3	2.6	-1.4	1.4

From PubChem BioAssay
